Measured values taken from ChEMBL document CHEMBL1649063, “Ursodeoxycholic acid amides as novel glucocorticoid receptor modulators” (J Med Chem, 2011).
Calls of active or inactive are those of the source. The rule behind the calls is not given here.

Experiments:
Type in all cases: cell-based
[1] = target: T1, Glucocorticoid receptor (Homo sapiens, UniProt P04150); assay: Modulation of glucocorticoid receptor in human SKGT4 cells assessed as receptor translocation from cytoplasm to nucleus after 4 hrs by Hoechst staining relative to Dexamethasone
T1 sequence (P04150 whole entry): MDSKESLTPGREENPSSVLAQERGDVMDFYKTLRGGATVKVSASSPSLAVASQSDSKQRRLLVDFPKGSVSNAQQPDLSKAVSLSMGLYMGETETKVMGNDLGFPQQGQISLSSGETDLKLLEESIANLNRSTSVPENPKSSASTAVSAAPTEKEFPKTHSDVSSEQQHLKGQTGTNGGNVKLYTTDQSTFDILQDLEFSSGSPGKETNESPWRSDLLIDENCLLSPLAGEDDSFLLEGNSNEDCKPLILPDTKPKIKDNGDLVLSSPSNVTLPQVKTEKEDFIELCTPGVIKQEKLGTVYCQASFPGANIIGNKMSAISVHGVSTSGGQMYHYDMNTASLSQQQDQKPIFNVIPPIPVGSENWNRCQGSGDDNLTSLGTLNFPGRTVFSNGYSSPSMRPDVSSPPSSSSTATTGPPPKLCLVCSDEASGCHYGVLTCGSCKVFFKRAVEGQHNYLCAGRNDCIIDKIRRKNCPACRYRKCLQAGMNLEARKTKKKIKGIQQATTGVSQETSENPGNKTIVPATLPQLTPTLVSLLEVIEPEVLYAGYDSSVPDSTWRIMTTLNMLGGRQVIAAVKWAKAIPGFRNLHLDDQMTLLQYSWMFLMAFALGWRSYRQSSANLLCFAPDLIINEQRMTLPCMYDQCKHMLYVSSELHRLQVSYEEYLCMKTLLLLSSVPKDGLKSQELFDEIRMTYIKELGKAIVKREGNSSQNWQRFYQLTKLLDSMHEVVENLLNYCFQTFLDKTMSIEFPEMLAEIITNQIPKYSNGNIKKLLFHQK

[2] = target: T2, Mineralocorticoid receptor (Homo sapiens) (UniProt P08235); assay: Modulation of mineralocorticoid receptor in human SKGT4 cells assessed as receptor translocation from cytoplasm to nucleus at 50 uM after 4 hrs by Hoechst staining
T2 sequence (whole entry): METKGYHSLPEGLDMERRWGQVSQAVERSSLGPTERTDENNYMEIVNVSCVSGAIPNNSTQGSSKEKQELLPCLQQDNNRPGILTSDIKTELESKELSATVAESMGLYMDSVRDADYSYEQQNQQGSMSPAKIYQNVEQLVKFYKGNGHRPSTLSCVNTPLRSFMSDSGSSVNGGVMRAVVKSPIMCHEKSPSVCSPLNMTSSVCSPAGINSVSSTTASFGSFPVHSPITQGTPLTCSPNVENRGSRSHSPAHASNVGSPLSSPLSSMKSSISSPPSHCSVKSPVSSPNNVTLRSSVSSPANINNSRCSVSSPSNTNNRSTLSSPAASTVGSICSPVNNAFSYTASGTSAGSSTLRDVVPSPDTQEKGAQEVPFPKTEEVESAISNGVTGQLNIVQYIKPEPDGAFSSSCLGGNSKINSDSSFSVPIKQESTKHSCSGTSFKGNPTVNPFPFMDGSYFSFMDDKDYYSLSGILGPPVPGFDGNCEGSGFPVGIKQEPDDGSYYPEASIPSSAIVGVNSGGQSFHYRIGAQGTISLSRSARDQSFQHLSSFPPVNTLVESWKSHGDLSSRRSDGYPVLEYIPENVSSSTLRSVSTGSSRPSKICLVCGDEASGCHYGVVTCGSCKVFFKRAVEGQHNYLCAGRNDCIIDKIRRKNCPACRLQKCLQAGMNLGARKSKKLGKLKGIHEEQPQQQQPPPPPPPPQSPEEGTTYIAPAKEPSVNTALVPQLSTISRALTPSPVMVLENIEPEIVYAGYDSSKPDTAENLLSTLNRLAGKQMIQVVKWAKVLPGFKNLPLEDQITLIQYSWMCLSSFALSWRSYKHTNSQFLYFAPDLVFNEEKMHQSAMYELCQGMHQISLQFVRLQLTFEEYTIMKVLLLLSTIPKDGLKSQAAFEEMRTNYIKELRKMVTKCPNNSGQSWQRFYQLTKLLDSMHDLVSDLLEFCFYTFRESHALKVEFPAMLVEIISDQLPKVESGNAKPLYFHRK

[3] = target: T3, Glucocorticoid receptor (Homo sapiens) (UniProt P04150); assay: Modulation of glucocorticoid receptor in human SKGT4 cells assessed as receptor translocation from cytoplasm to nucleus at 100 uM after 240 mins by Hoechst staining relative to Dexamethasone
T3 sequence (whole entry): T1 sequence (P04150 whole entry)
How it was run: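 Time course in serum-starved SKGT-4 cells: 100 μM compound for 15, 30, 60, 120 or 240 min in 1% DMSO medium. Fixed, GR immunostained, Hoechst nuclear stain, high-content imaging. Background-corrected nuclear/cytoplasmic GR ratio normalised to Dex 100 nM; mean of two experiments in triplicate, compared with 1% DMSO.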

SMILES | EC50 [1] [µM] | Activity [2] | Activity [3]
C[C@H](CCC#N)[C@H]1CC[C@H]2[C@@H]3[C@@H](O)C[C@@H]4C[C@H](O)CC[C@]4(C)[C@H]3CC[C@]12C | 101 |  | 
C[C@H](CCC(=O)O)[C@H]1CC[C@H]2[C@@H]3[C@@H](O)C[C@@H]4C[C@H](O)CC[C@]4(C)[C@H]3CC[C@]12C |  | inactive | 
C[C@H](C(=O)O)[C@H]1CC[C@H]2[C@@H]3[C@@H](O)C[C@@H]4C[C@H](O)CC[C@]4(C)[C@H]3CC[C@]12C | 99.7 |  | 
CC(NC(=O)CC[C@@H](C)[C@H]1CC[C@H]2[C@@H]3[C@@H](O)C[C@@H]4C[C@H](O)CC[C@]4(C)[C@H]3CC[C@]12C)c1ccccc1 (stereo not given in full) | 124 |  | 
C[C@H](CCC(=O)NCCc1ccccc1)[C@H]1CC[C@H]2[C@@H]3[C@@H](O)C[C@@H]4C[C@H](O)CC[C@]4(C)[C@H]3CC[C@]12C | 109 |  | 
C[C@H](CCC(=O)N1CCNCC1)[C@H]1CC[C@H]2[C@@H]3[C@@H](O)C[C@@H]4C[C@H](O)CC[C@]4(C)[C@H]3CC[C@]12C | 50.8 |  | 
C[C@H](CCC(=O)N1CCN(Cc2ccccc2)CC1)[C@H]1CC[C@H]2[C@@H]3[C@@H](O)C[C@@H]4C[C@H](O)CC[C@]4(C)[C@H]3CC[C@]12C | 5.6 |  | Active
C[C@H](CCC(=O)N1CCOCC1)[C@H]1CC[C@H]2[C@@H]3[C@@H](O)C[C@@H]4C[C@H](O)CC[C@]4(C)[C@H]3CC[C@]12C | 25.3 |  | Active
C[C@H](C#N)[C@H]1CC[C@H]2[C@@H]3[C@@H](O)C[C@@H]4C[C@H](O)CC[C@]4(C)[C@H]3CC[C@]12C | 130 |  | 
C[C@H](CCC(=O)NC1CC1)[C@H]1CC[C@H]2[C@@H]3[C@@H](O)C[C@@H]4C[C@H](O)CC[C@]4(C)[C@H]3CC[C@]12C | 7.3 |  | Active
C[C@H](CCC(=O)NCc1ccccc1)[C@H]1CC[C@H]2[C@@H]3[C@@H](O)C[C@@H]4C[C@H](O)CC[C@]4(C)[C@H]3CC[C@]12C | 110 |  | 
C[C@H](CC(=O)O)[C@H]1CC[C@H]2[C@@H]3[C@@H](O)C[C@@H]4C[C@H](O)CC[C@]4(C)[C@H]3CC[C@]12C [NORUCHOLIC ACID] | 105 |  | 
